Test results as given in ChEMBL document CHEMBL1153099, “2,4-Diaryl-4,6,7,8-tetrahydroquinazolin-5(1H)-one derivatives as anti-HBV agents targeting at capsid assembly” (Bioorg Med Chem Lett, 2010).

What was measured:
Hepatitis B virus = assay: Antiviral activity against HBV infected in human HepG2.2.15 cells assessed as inhibition of viral DNA replication; type: functional, organism-based, HepG2 2.2.15
Method in brief: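 HepG2.2.15 cells, which secrete virus-like particles. Reference anti-HBV agents were run as positive controls. IC50 is the mean of three experiments. A compound with no activity at its maximum nontoxic concentration was scored as not active.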

[1] = Cytotoxicity against human HepG2(2.2.15) cells; type: cell-based
Method in brief: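 Viability of HepG2.2.15 cells was read after 48 h of compound exposure. Cytotoxic IC50 is the mean of three experiments.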

[2] = Therapeutic index, ratio of IC50 for human HepG2(2.2.15) cells to IC50 for HBV; type: cell-based; settings: read-out: Ratio IC50
[3] = Hepatitis B virus, HepG2 2.2.15, read-out: IC50

| IC50 (Hepatitis B virus; [3]) [µM] | IC50 (Hepatitis B virus; hepg2 2.2.15) | SMILES | IC50 [1] [µM] | selectivity ratio [2] |
| --- | --- | --- | --- | --- |
| 1.05 |  | CC1(C)CC(=O)C2=C(C1)NC(c1ncc(F)cc1F)=NC2c1ccc(F)cc1Cl (centres undefined) | 41.2 | 39.2 |
| 0.44 |  | CC1(C)CC(=O)C2=C(C1)NC(c1cccnc1)=NC2c1ccc(F)cc1Cl (centres undefined) | 624 | 1420 |
|  | Not Active | O=C1CCCC2=C1C(c1ccccc1Cl)N=C(c1cccnc1)N2 (centres undefined) | 1120 |  |
|  | Not Active | O=C1CCCC2=C1C(c1ccccc1)N=C(c1cccnc1)N2 (centres undefined) | 369 |  |
| 25.3 |  | CC1(C)CC(=O)C2=C(C1)NC(c1cccnc1)=NC2c1ccc(F)cc1 (centres undefined) | 145 | 5.73 |
| 22.4 |  | CC1(C)CC(=O)C2=C(C1)NC(c1cccnc1)=NC2c1ccccc1 (centres undefined) | 173 | 7.74 |
|  | Not Active | CC1(C)CC(=O)C2=C(C1)NC(c1c(F)cc(F)cc1F)=NC2c1ccc(F)cc1Cl (centres undefined) | 5.6 |  |
|  | Not Active | CC1(C)CC(=O)C2=C(C1)NC(c1cnccn1)=NC2c1ccccc1Cl (centres undefined) | 623 |  |
| 0.22 |  | Nc1ccn([C@@H]2CS[C@H](CO)O2)c(=O)n1 [LAMIVUDINE] |  |  |
| 0.78 |  | COC(=O)C1=C(C)NC(c2ncc(F)cc2F)=N[C@H]1c1ccc(F)cc1Cl | 567 |  |
| 14.2 |  | CC1(C)CC(=O)C2=C(C1)NC(c1cnccn1)=NC2c1ccc(F)cc1Cl (centres undefined) | 773 | 54.5 |
|  | Not Active | O=C1CCCC2=C1C(c1ccccc1Cl)N=C(c1ccccn1)N2 (centres undefined) | 589 |  |
| 4.3 |  | O=C1CCCC2=C1C(c1ccc(F)cc1Cl)N=C(c1ccccn1)N2 (centres undefined) | 620 | 144 |
| 26.2 |  | CC1(C)CC(=O)C2=C(C1)NC(c1cccnc1)=NC2c1ccccc1Cl (centres undefined) | 67.3 | 2.56 |
|  | Not Active | CC1(C)CC(=O)C2=C(C1)NC(c1ncccc1F)=NC2c1ccc(F)cc1Cl (centres undefined) | 371 |  |
| 4.92 |  | CC1(C)CC(=O)C2=C(C1)NC(c1ccncc1)=NC2c1ccc(F)cc1Cl (centres undefined) | 135 | 27.3 |
| 25.1 |  | O=C1CCCC2=C1C(c1ccc(F)cc1Cl)N=C(c1cccnc1)N2 (centres undefined) | 82.8 |  |
|  | Not Active | O=C1CCCC2=C1C(c1ccc(F)cc1Cl)N=C(c1c(F)cc(F)cc1F)N2 (centres undefined) | 123 |  |
|  | Not Active | O=C1CCCC2=C1C(c1ccc(F)cc1)N=C(c1ccccn1)N2 (centres undefined) | 516 |  |
| 1.1 |  | O=C1CCCC2=C1C(c1ccc(F)cc1Cl)N=C(c1ncccc1F)N2 (centres undefined) | 1370 | 1240 |
| 16.5 |  | O=C1CCCC2=C1C(c1ccc(F)cc1Cl)N=C(c1ccncc1)N2 (centres undefined) | 142 | 8.6 |
| 8.75 |  | O=C1CCCC2=C1C(c1ccc(F)cc1Cl)N=C(c1nccs1)N2 (centres undefined) | 47.7 | 5.73 |
| 3.12 |  | CC1(C)CC(=O)C2=C(C1)NC(c1nccs1)=NC2c1ccc(F)cc1Cl (centres undefined) | 57 | 19.2 |
|  | Not Active | O=C1CCCC2=C1C(c1ccc(F)cc1)N=C(c1cccnc1)N2 (centres undefined) | 280 |  |
|  | Not Active | O=C1CCCC2=C1C(c1ccccc1Cl)N=C(c1cnccn1)N2 (centres undefined) | 1470 |  |
|  | Not Active | O=C1CCCC2=C1C(c1ccc(F)cc1Cl)N=C(c1ccco1)N2 (centres undefined) | 717 |  |
| 2.3 |  | O=C1CCCC2=C1C(c1ccc(F)cc1Cl)N=C(c1cnccn1)N2 (centres undefined) | 777 | 338 |
| 6.6 |  | O=C1CCCC2=C1C(c1ccccc1)N=C(c1ccccn1)N2 (centres undefined) | 571 | 86.6 |
